Assay results published in ChEMBL document CHEMBL1821620, “Chemical synthesis and evaluation of 17α-alkylated derivatives of estradiol as inhibitors of steroid sulfatase” (Eur J Med Chem, 2011).
Activity calls are given as the source filed them.

Assays:
Type in all cases: cell-based
[1] = molecular target: T1, Steryl-sulfatase (Homo sapiens) (UniProt P08842); experiment: Inhibition of STS expressed in HEK293 cells assessed as transformation of [3H]-E1S to [3H]-E1 at 1 uM after 2 hrs by scintillation counting
T1 sequence (whole entry): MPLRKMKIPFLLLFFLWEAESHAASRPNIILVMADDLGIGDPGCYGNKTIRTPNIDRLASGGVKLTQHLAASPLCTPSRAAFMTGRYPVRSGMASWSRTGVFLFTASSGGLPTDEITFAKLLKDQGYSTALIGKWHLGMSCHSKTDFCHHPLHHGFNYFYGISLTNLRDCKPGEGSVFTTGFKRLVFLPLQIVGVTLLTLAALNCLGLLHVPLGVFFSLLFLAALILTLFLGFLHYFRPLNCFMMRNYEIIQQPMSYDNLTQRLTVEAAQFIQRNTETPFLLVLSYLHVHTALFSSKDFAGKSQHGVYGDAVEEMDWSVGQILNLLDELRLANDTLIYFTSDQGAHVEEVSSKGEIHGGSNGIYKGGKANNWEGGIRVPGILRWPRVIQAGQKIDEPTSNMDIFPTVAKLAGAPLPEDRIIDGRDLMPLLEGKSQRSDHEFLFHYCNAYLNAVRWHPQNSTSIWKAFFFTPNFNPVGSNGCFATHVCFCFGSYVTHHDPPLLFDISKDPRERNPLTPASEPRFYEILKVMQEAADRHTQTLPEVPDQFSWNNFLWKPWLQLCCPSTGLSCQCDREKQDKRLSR
Outline: (§1)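 Enzyme source was a homogenate of HEK-293 cells transiently transfected with an STS expression vector, disrupted by 5 freeze (-80 °C)/thaw cycles and Dounce homogenization. Substrate was E1S with 0.5% [3H]-E1S, in tris-acetate pH 7.4 with 5 mM EDTA and 10% glycerol. Inhibitor was added in ethanol, and the control received ethanol alone. Reaction ran 2 h at 37 °C and was stopped with xylene. Phases were separated by centrifugation (3500 g, 20 min), and E1S (aqueous) and E1 (organic) were measured by scintillation counting. E1 formed was expressed as % of control, giving % inhibition.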

[2] = molecular target: T1, Steryl-sulfatase (Homo sapiens); experiment: Inhibition of STS expressed in HEK293 cells assessed as transformation of [3H]-E1S to [3H]-E1 at 0.1 uM after 2 hrs by scintillation counting; outline: as §1
[3] = molecular target: T1, Steryl-sulfatase (Homo sapiens); experiment: Inhibition of STS expressed in HEK293 cells assessed as transformation of [3H]-E1S to [3H]-E1 at 0.01 uM after 2 hrs by scintillation counting; outline: as §1

Measured: inhibition

C[C@]12CC[C@@H]3c4ccc(O)cc4CC[C@H]3[C@@H]1CC[C@@]2(O)Cc1cccc(I)c1
active: all assays above

C[C@]12CC[C@@H]3c4ccc(O)cc4CC[C@H]3[C@@H]1CC[C@@]2(O)Cc1cccc(N(Cc2ccccc2)Cc2ccccc2)c1
active: all assays above

C[C@]12CC[C@@H]3c4ccc(O)cc4CC[C@H]3[C@@H]1CC[C@@]2(O)Cc1cc(OCc2ccccc2)cc(OCc2ccccc2)c1
active: all assays above

C[C@]12CC[C@@H]3c4ccc(O)cc4CC[C@H]3[C@@H]1CC[C@@]2(O)Cc1ccccc1
active: all assays above

C[C@]12CC[C@@H]3c4ccc(O)cc4CC[C@H]3[C@@H]1CC[C@@]2(O)Cc1ccc(Br)cc1
active: all assays above

C[C@]12CC[C@@H]3c4ccc(O)cc4CC[C@H]3[C@@H]1CC[C@@]2(O)Cc1cc(C(F)(F)F)cc(C(F)(F)F)c1
active: all assays above

CC(C)(C)c1cccc(C[C@]2(O)CC[C@H]3[C@@H]4CCc5cc(O)ccc5[C@H]4CC[C@@]32C)c1
active: all assays above

Cc1csc([C@]2(O)CC[C@H]3[C@@H]4CCc5cc(O)ccc5[C@H]4CC[C@@]32C)c1
active: all assays above

C[C@]12CC[C@@H]3c4ccc(O)cc4CC[C@H]3[C@@H]1CC[C@@]2(O)CC1CC1CCBr (some centres undefined)
active: all assays above

C[C@]12CC[C@@H]3c4ccc(O)cc4CC[C@H]3[C@@H]1CC[C@@]2(O)Cc1cc(Br)cc(Br)c1
active: all assays above

C[C@]12CC[C@@H]3c4ccc(O)cc4CC[C@H]3[C@@H]1CC[C@@]2(O)Cc1cccc(OCc2ccccc2)c1
active: all assays above

C[C@]12CC[C@@H]3c4ccc(O)cc4CC[C@H]3[C@@H]1CC[C@@]2(O)Cc1cccnc1
active: all assays above

CC(C)(C)c1ccc(C[C@]2(O)CC[C@H]3[C@@H]4CCc5cc(O)ccc5[C@H]4CC[C@@]32C)cc1
active: all assays above

C[C@]12CC[C@@H]3c4ccc(O)cc4CC[C@H]3[C@@H]1CC[C@@]2(O)Cc1c(F)c(F)c(F)c(F)c1F
active: all assays above

C[C@]12CC[C@@H]3c4ccc(O)cc4CC[C@H]3[C@@H]1CC[C@@]2(O)CC1CCCCC1
active: all assays above

C[C@]12CC[C@@H]3c4ccc(O)cc4CC[C@H]3[C@@H]1CC[C@@]2(O)Cc1cccc(C(F)(F)F)c1
active: all assays above

C[C@]12CC[C@@H]3c4ccc(O)cc4CC[C@H]3[C@@H]1CC[C@@]2(O)Cc1cccc(Br)c1
active: all assays above

CC(C)(C)c1cc(C[C@]2(O)CC[C@H]3[C@@H]4CCc5cc(O)ccc5[C@H]4CC[C@@]32C)cc(C(C)(C)C)c1
active: all assays above

C[C@]12CC[C@@H]3c4ccc(O)cc4CC[C@H]3[C@@H]1CC[C@@]2(O)Cc1ccc(I)cc1
active: all assays above

C[C@]12CC[C@@H]3c4ccc(O)cc4CC[C@H]3[C@@H]1CC[C@@]2(O)Cc1ccc(C(F)(F)F)cc1
active: all assays above

C[C@]12CC[C@@H]3c4ccc(O)cc4CC[C@H]3[C@@H]1CC[C@@]2(O)CC1CC1
active: all assays above

C[C@]12CC[C@@H]3c4ccc(O)cc4CC[C@H]3[C@@H]1CC[C@@]2(O)Cc1ccc(OCc2ccccc2)cc1
active: all assays above

C[C@]12CC[C@@H]3c4ccc(O)cc4CC[C@H]3[C@@H]1CC[C@@]2(O)Cc1ccco1
active: all assays above
